The values that follow come from ChEMBL document CHEMBL5634075, “An electrophilic fragment screening for the development of small molecules targeting caspase-2” (Eur J Med Chem, 2023).

For data set [1], the target named is T1, Caspase-2 (Homo sapiens, UniProt P42575).
T1 sequence (P42575 whole entry): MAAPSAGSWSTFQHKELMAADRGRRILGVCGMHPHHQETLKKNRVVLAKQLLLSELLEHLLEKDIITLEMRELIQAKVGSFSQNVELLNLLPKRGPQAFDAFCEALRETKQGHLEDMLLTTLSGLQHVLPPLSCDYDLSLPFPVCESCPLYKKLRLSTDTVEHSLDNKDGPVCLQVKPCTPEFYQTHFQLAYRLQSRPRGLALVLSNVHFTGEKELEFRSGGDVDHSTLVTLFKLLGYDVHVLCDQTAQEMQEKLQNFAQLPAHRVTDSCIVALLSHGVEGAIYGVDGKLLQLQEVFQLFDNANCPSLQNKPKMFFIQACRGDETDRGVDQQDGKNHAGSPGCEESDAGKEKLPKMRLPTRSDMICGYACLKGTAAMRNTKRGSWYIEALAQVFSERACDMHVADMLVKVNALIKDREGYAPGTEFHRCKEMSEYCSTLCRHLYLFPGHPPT
Nature of the data set: Inhibition of recombinant cp-caspase-2 (unknown origin) using Z-VDVAD-AFC as substrate measured after 40 mins by fluorescence assay. The gist of the method:
(§1)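 Ten-point curves in duplicate, 0.4 nM–100 µM. Enzyme (5 nM caspase-2 or cp-caspase-2) in MES pH 6.5 buffer with 10 mM DTT, preincubated with compound 40 min at 37 °C. Then 5 µM Z-VDVAD-AFC. AFC read at ex 400/em 505 nm every 3 min for 1 h. Background-corrected 40-min values fitted to four-parameter sigmoidal curves. Mean ± SEM of N independent experiments.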

The target in data set [2] is T2, Caspase-2 (Homo sapiens) (UniProt P42575).
T2 sequence (whole entry): T1 sequence (P42575 whole entry)
As to the kind of experiment: Irreversible inhibition of recombinant caspase-2 (unknown origin) assessed as ratio of Kinact/Ki using Z-VDVAD-AFC as substrate measured after 40 mins by fluorescence assay. The gist of the method: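 Caspase-2 kinetic fluorometric assay with Z-VDVAD-AFC. kOBS values obtained from progress curves at four or more inhibitor concentrations. kinact/Ki then derived by two-step irreversible secondary regression (Copeland).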

The target in data set [3] is T3, Caspase-3 (Homo sapiens, UniProt P42574).
T3 sequence (P42574 whole entry): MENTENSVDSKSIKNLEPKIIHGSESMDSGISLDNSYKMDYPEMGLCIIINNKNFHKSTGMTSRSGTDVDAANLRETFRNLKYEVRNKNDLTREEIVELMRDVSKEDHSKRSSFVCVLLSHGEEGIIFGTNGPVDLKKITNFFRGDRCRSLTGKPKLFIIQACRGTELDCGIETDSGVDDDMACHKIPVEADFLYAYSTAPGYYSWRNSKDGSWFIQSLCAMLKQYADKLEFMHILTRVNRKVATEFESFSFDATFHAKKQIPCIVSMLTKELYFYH
Nature of the data set: Inhibition of recombinant caspase-3 (unknown origin) using Ac-DEVD-AFC as substrate measured after 40 mins by fluorescence assay.

The target in data set [4] is T2, Caspase-2 (Homo sapiens). As to the kind of experiment: Inhibition of recombinant caspase-2 (unknown origin) at 12.5 uM using Z-VDVAD-AFC as substrate measured after 40 mins by fluorescence assay relative to control. The gist of the method:
(§2)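 Two-point single-run screen in duplicate at 12.5 and 6.25 µM. Then 5 µM Z-VDVAD-AFC, 40 min at 37 °C, stopped with 5 M acetic acid. AFC fluorescence read at ex 400/em 505 nm, corrected for buffer+protein background.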

The subject of data set [5] is HepG2. As to the kind of experiment: Induction of GSH depletion in human HepG2 cells at <10 uM measured after 22 hrs by GSH-glo luminescence assay. Type of data set: functional, cell-based. The gist of the method:
(§3)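 HepG2 cells at 250 cells/well, 1536-well format, settled 4 h at 37 °C and 5% CO2. Compound added (50 nL), 22 h incubation. Medium removed by centrifugation. GSH-Glo reagent 30 min at RT, then Luciferin Detection Reagent 15 min at RT. Luminescence read.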

The target of data set [6] is T2, Caspase-2 (Homo sapiens). As to the kind of experiment: Covalent irreversible binding affinity to recombinant caspase-2 (unknown origin) assessed as modification at Cys320 residue measured after 1 hr by trypsin digestion based UPLC-MS/MS analysis. The gist of the method: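 Recombinant caspase-2 (34 µM, 15 µL) mixed with test compound (1 µL of 10 mM DMSO stock), brought to 50 µL in MES pH 6.5 caspase-2 buffer, 1 h at 37 °C. Then iodoacetamide (62 mM final) 1 h dark RT. Samples denatured in 8 M urea/5 mM DTT and re-alkylated with IAD. Trypsin digestion overnight at 37 °C with 10% acetonitrile. C18 desalting, then gradient LC-MS/MS peptide sequencing.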

In data set [7] the target is T2, Caspase-2 (Homo sapiens). As to the kind of experiment: Inhibition of recombinant caspase-2 (unknown origin) at 6.25 uM using Z-VDVAD-AFC as substrate measured after 40 mins by fluorescence assay relative to control. Put shortly: as §2
The species entered for another data set is Homo sapiens. Nature of the data set: Selectivity ratio of IC50 for recombinant caspase-3 (unknown origin) to recombinant caspase-2 (unknown origin).
Data set [8] relates to HepG2. As to the kind of experiment: Cytotoxicity against human HepG2 cells assessed as reduction in cell viability measured after 22 hrs by cell-titer glo assay. It is filed as functional, cell-based. The gist of the method: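 HepG2 cells at 250 cells/well, 1536-well format, settled 4 h at 37 °C and 5% CO2. Compound added acoustically (50 nL), 22 h at 37 °C. CellTiter-Glo reagent added, 15 min at room temperature, then luminescence read.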

Data set [9] concerns the target T3, Caspase-3. As to the kind of experiment: Inhibition of recombinant caspase-3 (unknown origin) at 62.5 uM using Ac-DEVD-AFC as substrate measured after 40 mins by fluorescence assay relative to control. The following applies: recombinant caspase-3, probe Ac-DEVD-AFC.
For data set [10], the target named is T1, Caspase-2. Nature of the data set: Inhibition of recombinant caspase-2 (unknown origin) using Z-VDVAD-AFC as substrate measured after 40 mins by fluorescence assay. The gist of the method:
as §1

The target of data set [11] is T3, Caspase-3. Nature of the data set: Inhibition of recombinant caspase-3 (unknown origin) at 125 uM using Ac-DEVD-AFC as substrate measured after 40 mins by fluorescence assay relative to control. The following applies: recombinant caspase-3, probe Ac-DEVD-AFC.
For data set [12], the system named is HepG2. Nature of the data set: Induction of GSH depletion in human HepG2 cells at >10 uM measured after 22 hrs by GSH-glo luminescence assay. It is filed as functional, cell-based. Put shortly: as §3
The target of data set [13] is T2, Caspase-2 (Homo sapiens). Nature of the data set: Covalent irreversible binding affinity to recombinant caspase-2 (unknown origin) assessed as modification at Cys320 residue […] measured after 1 hr by trypsin digestion based UPLC-MS/MS analysis. The gist of the method: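 Recombinant caspase-2 (34 µM stock) incubated 1 h at 37 °C with compound (10 mM DMSO stock) in pH 6.5 MES buffer with NaCl, CHAPS, sucrose and 10 mM DTT. Free cysteines were capped with iodoacetamide (62 mM final, 1 h, dark, RT). Samples were dried, denatured in 8 M urea/DTT, re-alkylated, trypsin-digested overnight at 37 °C, C18-desalted and analysed by gradient LC-MS/MS peptide sequencing.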

Data set [14] deals with HepG2. Nature of the data set: Induction of GSH depletion in human HepG2 cells measured after 22 hrs by GSH-glo luminescence assay. The following applies: HepG2, 22 h, read-out: pIC50 (converted).

Values joined by “and” are separate entries in the source; they are usually repeats but may differ in a detail not shown here. Equal values may be shown once. Active and inactive are the calls of the source. The calls are words filed in the database; no cut-off is given here. Where a SMILES comes first, the peptide text is derived from it.

With `CC(=O)N[C@H](C(=O)N[C@@H](CC(=O)O)C(=O)N[C@H](C(=O)N[C@@H](C)C(=O)N[C@H](C=O)CC(=O)O)C(C)C)C(C)C` (Ac-VDVAD-aldehyde), the IC50 on Caspase-2 [1] is 0.0479 µM.

With `O=C1CN(C(=O)CCl)c2ccccc2N1`, the Ratio at Caspase-2 (Homo sapiens) [2] is 4.49 10^4/M/s. Further, the IC50 on Caspase-3 [3] is 28.8 µM; at Caspase-2 [10], 1.07 µM and 3.31 µM. The figures for the inhibition at Caspase-2 (Homo sapiens) [4] and on Caspase-2 (Homo sapiens) [7] were 92% and 86%, respectively. The result in the data set on HepG2 [5] was inactive. Also, the outcome on Caspase-2 (Homo sapiens) [6], with HepG2 [8] and in the data set with HepG2 [12] was Active. The Ratio IC50 in the data set listed under Homo sapiens came out at 27. Besides, the inhibition (in general, how much of the control response was suppressed) at 40 min, 62.5 µM at Caspase-3 [9] was determined as 59%. Besides, the inhibition at 40 min, 125 µM at Caspase-3 [11] was determined as 90%.

As for `NC(=O)CI`, the outcome at Caspase-2 (Homo sapiens) [13] was Active.

As to `Cc1nc(-c2ccc3c(c2)CCN3C(=O)CCl)cs1`, the IC50 in the data set on HepG2 [14] was 1.78 µM; at Caspase-2 [1] it was 4.9 µM; on Caspase-3 [3] it was 35.5 µM and > 31.6 µM; in the data set on HepG2 [8] (HepG2, 22 h), 2.24 µM; on Caspase-2 [10], 1.82 µM and 3.39 µM. Further, the inhibition was 89% at Caspase-2 (Homo sapiens) [4] and 79% at Caspase-2 (Homo sapiens) [7]. Also, on Caspase-2 (Homo sapiens) [6], the outcome was Active. Besides, at Caspase-3 [9], the inhibition at 40 min, 62.5 µM worked out at 10%. The inhibition at 40 min, 125 µM on Caspase-3 [11] worked out at 16%.

For the compound `O=C(CCl)Nc1ccc(NC(=O)c2cccs2)cc1`, on Caspase-2 (Homo sapiens) [2], the Ratio was 5.86 10^4/M/s. Moreover, the IC50 was 9.55 µM at Caspase-3 [3] and 1.29 µM at Caspase-2 [10]. Moreover, the inhibition at Caspase-2 (Homo sapiens) [4] was found to be 93%; on Caspase-2 (Homo sapiens) [7], 92%. In addition, the outcome on Caspase-2 (Homo sapiens) [6] was Active. For the same compound, the Ratio IC50 in the data set filed under Homo sapiens is 7. Besides, the inhibition at 40 min, 62.5 µM at Caspase-3 [9] is 24%. Further, the inhibition at 40 min, 125 µM on Caspase-3 [11] came out at 30%.

Take `CN1C(=O)CN(C(=O)CCl)c2ccc(Br)cc21`: the IC50 is 6.03 µM on Caspase-2 [1], above 50.1 µM on Caspase-3 [3] and 3.16 µM on Caspase-2 [10]. For the same compound, the inhibition turned out to be 79% on Caspase-2 (Homo sapiens) [4] and 62% at Caspase-2 (Homo sapiens) [7]. In addition, in the data set with HepG2 [5], the result was inactive. For the same compound, the result on Caspase-2 (Homo sapiens) [6], in the data set on HepG2 [8] and in the data set on HepG2 [12] was Active. Also, in the data set listed under Homo sapiens, the Ratio IC50 is above 16. Further, at Caspase-3 [9], the inhibition at 40 min, 62.5 µM amounted to 0%. Also, the inhibition at 40 min, 125 µM on Caspase-3 [11] was determined as 14%.

Regarding `COc1ccc2nc(NC(=O)CCl)sc2c1`, the IC50 at Caspase-3 [3] is above 63.1 µM; on Caspase-2 [10], 5.25 µM. The inhibition at Caspase-2 (Homo sapiens) [4] came out at 79.7%. Further, the Ratio IC50 in the data set listed under Homo sapiens is above 12. The inhibition at 40 min, 125 µM at Caspase-3 [11] was 21.7%.
